Structures are written as SMILES.

The test system of data set [1] is Mus musculus. Description: Hepatic toxicity in BALB/c mouse at 0.5 mg/kg, ip. Type of data set: organism-based. Also on record: dose 0.5 mg/kg, route intraperitoneal. The note with it: in vivo.
The test system of the next data set is HPAC. Description: Cytotoxicity against human HPAC cell line. It is filed as functional, cell-based. In short, it runs like this:
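Human pancreatic ductal carcinoma HPAC cells grown in 1:1 DMEM/Ham's F-12 with 10% FBS at 37 °C, seeded at 2 × 10^3 cells/well. After 24 h, compounds were added from DMSO stocks (final DMSO 0.1%) for 72 h. WST-1 was then added for 3 h at 37 °C and absorbance read at 450 nm.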

Data set [2] relates to Mus musculus. Description: Toxicity in BALB/c mouse at 0.5 mg/kg, ip. The note with it: in vivo. Also on record: dose 0.5 mg/kg, route intraperitoneal. Type of data set: organism-based.

Regarding `CCC(=C/[C@H](C)C/C=C/C(C)=C/[C@@H](CO)C(=O)[C@@H](C)[C@H](O)[C@@H](C)C/C(C)=C/C(=O)O)/C=C/[C@H]1CC(C)=CC(=O)O1`, the Activity result in the data set with Mus musculus [1] and in the data set on Mus musculus [2] was “Non-toxic” in each case. For the same compound, the IC50 (in general, the concentration at which inhibition is half-maximal) in the data set on HPAC came out at 0.309 nM.
